Assays:
CDK6 [1] = biological target: T1, CDK6 (Homo sapiens, UniProt Q00534); assay: Kinase inhibition; format: biochemical
Outline: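 Purified recombinant CDK6 (pET28a+, E. coli Codon+ expression, Ni-NTA) at 1 μM was incubated with 50 μM fresh ATP and increasing test compound (0–10 μM) for 1 h at 25 °C. Malachite green stopped the reaction, with colour developed 15–20 min at room temperature.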

CDK6 [2] = biological target: T1, CDK6; assay: Fluorescence quenching binding studies with CDK6; details: for Kq (bimolecular quenching rate constant): Kq=Ksv/τ0; for ΔG: van't Hoff; for Kd: K (binding constant, modified Stern–Volmer)
CDK6 [3] = biological target: T1, CDK6; assay: Isothermal titration calorimetry with CDK6; details: ITC, 25 °C, one binding site model
Outline: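 Recombinant CDK6 was expressed from pET28a+ in E. coli Codon+ cells (IPTG induction at 18 °C) and purified on Ni-NTA. Protein was dialysed against 25 mM Tris, 200 mM MgCl2, with ligand dissolved in the same buffer and 1% v/v DMSO added to protein. At 25 °C, 500 μM test compound in the syringe was titrated into 15 μM CDK6. Buffer-titration heats were subtracted before fitting n, ΔH and Ka.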

MCF-7 cells [4] = assay: Cell viability MTT assay, MCF-7; format: cell-based; details: Homo sapiens, MCF7, 72 h, read-out: IC50, cell viability
Outline: (§1)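 Cells were seeded at 5000–5500/well in 96-well plates and exposed to test compound (0–250 μM) for 72 h. MTT (from 5 mg/mL stock in PBS, pH 7.4) was added for 4–5 h. Formazan was dissolved in DMSO and OD read at 570 nm, then converted to % viability. Data are mean ±SD, n = 3.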

A549 cells [5] = assay: Cell viability MTT assay, A549; format: cell-based; details: Homo sapiens, A549, 72 h, read-out: IC50, cell viability
Outline: as §1

MCF-7 cells [6] = assay: Annexin-V/PI staining apoptosis, MCF-7; format: cell-based; details: MCF-7, IC50 concentration, 48 h
Outline: (§2)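 MCF-7 and A549 cells were treated with test compound or vehicle for 48 h, then harvested. They were stained with annexin-V/PI and analysed by flow cytometry to quantify apoptotic cells.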

A549 cells [7] = assay: Annexin-V/PI staining apoptosis, A549; format: cell-based, human; details: A549, IC50 concentration, 48 h
Outline: as §2

[8] = system: CDK6 expression in MCF-7 cells; assay: CDK6 protein expression; format: cell-based; details: MCF-7, IC50 dose
Outline: (§3)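 MCF-7 and A549 cells were treated with test compound or vehicle for a stipulated time, then harvested by trypsinization. They were lysed in RIPA buffer and protein was quantified by BCA. CDK6 was detected by Western blot with anti-CDK6 antibody, and band intensity was normalized to β-actin loading control.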

[9] = system: CDK6 expression in A549 cells; assay: CDK6 protein expression; format: cell-based, human; details: A549, IC50 dose
Outline: as §3

MCF-7 cells [10] = assay: ROS determination; format: cell-based; details: MCF-7, IC50 dose, 5–6 h
Outline: (§4)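 MCF-7 and A549 cells were treated with test compound or DMSO vehicle for 5–6 h. They were then loaded with 10 μM H2DCFDA for 30 min, trypsinized, and washed twice with PBS. Total ROS was measured by flow cytometry.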

A549 cells [11] = assay: ROS determination; format: cell-based, human; details: A549, IC50 dose, 5–6 h
Outline: as §4

MCF-7 cells [12] = assay: Colony formation assay, MCF-7; format: cell-based; details: MCF-7, IC50 concentration, 8–10 days
Outline: (§5)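 MCF-7 or A549 cells were plated at about 1000–1500 cells/well in 6-well plates. They were treated with test compound for 8–10 days at 37 °C, 5% CO2, with DMSO as vehicle control. Colonies were fixed with 100% methanol, stained with crystal violet, and counted by image analysis relative to vehicle.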

A549 cells [13] = assay: Colony formation assay, A549; format: cell-based, human; details: A549, IC50 concentration, 8–10 days
Outline: as §5

[14] = van't Hoff plot over 15, 25, 30 °C, same value printed at each temperature

T1 sequence (Q00534 whole entry): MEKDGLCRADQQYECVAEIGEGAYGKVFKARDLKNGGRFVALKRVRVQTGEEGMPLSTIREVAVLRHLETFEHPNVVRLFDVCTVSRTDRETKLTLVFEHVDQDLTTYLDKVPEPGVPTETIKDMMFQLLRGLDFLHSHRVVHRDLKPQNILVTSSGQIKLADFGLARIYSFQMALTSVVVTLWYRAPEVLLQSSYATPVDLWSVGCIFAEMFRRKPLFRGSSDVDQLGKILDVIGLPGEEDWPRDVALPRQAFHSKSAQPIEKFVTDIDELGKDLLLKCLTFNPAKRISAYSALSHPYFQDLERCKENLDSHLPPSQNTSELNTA

O=c1c(O)c(-c2ccc(O)c(O)c2)oc2cc(O)cc(O)c12 [quercetin]
IC50 (CDK6 [1]): 5.89 µM | Ksv (Stern–Volmer constant) (CDK6 [2]; 15 °C): 16.3 10^4 M^–1 | n (number of binding sites) (CDK6 [2]; 15 °C): 1.35 | Kq (bimolecular quenching rate constant) (CDK6 [2]; 15 °C): 6.03 10^13 M^–1 s^–1 | ΔG (CDK6 [2]; 15 °C): –9.400 kcal mol^–1 | Ksv (Stern–Volmer constant) (CDK6 [2]; 25 °C): 13.6 10^4 M^–1 | TΔS (CDK6 [2]; 25 °C): 2.46 kcal mol^–1 | n (number of binding sites) (CDK6 [2]; 25 °C): 1.33 | Kq (bimolecular quenching rate constant) (CDK6 [2]; 25 °C): 5.03 10^13 M^–1 s^–1 | ΔG (CDK6 [2]; 25 °C): –9.482 kcal mol^–1 | Ksv (Stern–Volmer constant) (CDK6 [2]; 30 °C): 12.2 10^4 M^–1 | TΔS (CDK6 [2]; 30 °C): 2.50 kcal mol^–1 | n (number of binding sites) (CDK6 [2]; 30 °C): 1.33 | Kq (bimolecular quenching rate constant) (CDK6 [2]; 30 °C): 4.51 10^13 M^–1 s^–1 | ΔG (CDK6 [2]; 30 °C): –9.524 kcal mol^–1 | Kd (CDK6 [2]; 15 °C): 0.0769 µM | Kd (CDK6 [2]; 25 °C): 0.104 µM | Kd (CDK6 [2]; 30 °C): 0.143 µM | ΔH (CDK6 [2]; [14]): –7.019 kcal mol^–1 | ΔS (CDK6 [2]; [14]): 8.267 cal mol^–1 K^–1 | ΔH (CDK6 [3]): -112 ± 0.457 kcal/mol | ΔS (CDK6 [3]): −351 cal/mol/deg | IC50 (MCF-7 cells [4]): 41.8 ± 2.21 µM | IC50 (A549 cells [5]): 52.4 ± 2.44 µM | cells in which apoptosis is induced (MCF-7 cells [6]): ~21.10% | cells in which apoptosis is induced (A549 cells [7]): ~16.22% | effect on CDK6 expression [8]: decreases the CDK6 expression | effect on CDK6 expression [9]: decreases the CDK6 expression | effect on ROS production (MCF-7 cells [10]): decreases the production of ROS | effect on ROS production (A549 cells [11]): decreases the production of ROS | effect on colonization (colony formation) (MCF-7 cells [12]): significantly decreases the colonization | effect on colonization (colony formation) (A549 cells [13]): significantly decreases the colonization
